According to ChEMBL document CHEMBL2086264:
Converted amounts (≈) assume the structure as drawn. The source made the active and inactive calls. The rule behind the calls is not given here.

What was measured:
Enterococcus faecalis = experiment: Antibacterial activity against Enterococcus faecalis ATCC 33186 after overnight incubation by microbroth dilution assay; type: functional
Outline: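 CLSI microbroth dilution in Mueller-Hinton broth; compounds dissolved in DMSO, twofold serial dilutions giving final 200–0.0125 µg/mL. Inoculum from single colony grown at 37°C to mid-log (OD600 0.5), diluted to final OD600 0.0005 (~10^5 CFU/mL). Incubated overnight at 37°C; MIC = lowest concentration inhibiting 90% of visible growth.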

Bacillus anthracis [1] = experiment: Inhibition of DNA synthesis in Bacillus anthracis sterne assessed as Inhibition of [3H]thymidine incorporation into DNA incubated for 15 mins prior to [3H]thymidine addition measured after 30 mins by scintillation counting; type: functional, organism-based
Bacillus anthracis [2] = experiment: Inhibition of protein synthesis in Bacillus anthracis sterne assessed as Inhibition of [3H]amino acid incorporation into protein incubated for 15 mins prior to [3H]amino acid addition measured after 30 mins by scintillation counting; type: functional, organism-based
Bacillus subtilis = experiment: Antibacterial activity against Bacillus subtilis ATCC 23857 after overnight incubation by microbroth dilution assay; type: functional
Outline: (§1)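 CLSI M7A7 microbroth dilution in Mueller-Hinton broth; S. pneumoniae broth given 5% lysed horse blood. DMSO stocks of 10 mg/mL; twofold dilutions to final 200–0.0125 µg/mL. Mid-log inoculum (OD600 0.5) diluted to final OD600 0.0005 (~10^5 CFU/mL). Overnight at 37°C; MIC is the lowest concentration inhibiting 90% of visible growth.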

Bacillus anthracis [3] = experiment: Antibacterial activity against Bacillus anthracis after overnight incubation by microbroth dilution assay; type: functional
[4] = Inhibition of Staphylococcus aureus PlsY expressed in Escherichia coli FB23281 using [U-14C]glycerol-PO4 as substrate after 20 mins by scintillation counting
Outline: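 Membranes from E. coli FB23281 (ΔplsY) expressing S. aureus PlsY (SA1187), 4 µg per reaction. pH 7.4 buffer of 100 mM Tris–HCl, 150 mM NaCl, 1 mg/mL BSA and 5 mM Na3VO4, with 100 µM [U-14C]glycerol-PO4. Started with 16:0-PO4 (final 100 µM), 20 min at 37°C. Spotted on filter discs, washed in graded ice-cold TCA, scintillation counted.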

Streptococcus pneumoniae = experiment: Antibacterial activity against Streptococcus pneumoniae R6 after overnight incubation by microbroth dilution assay; type: functional; outline: as §1
Staphylococcus aureus = experiment: Antibacterial activity against Staphylococcus aureus ATCC 29213 after overnight incubation by microbroth dilution assay; type: functional; outline: as §1
Bacillus anthracis [5] = experiment: Inhibition of RNA synthesis in Bacillus anthracis sterne assessed as Inhibition of [3H]uracil incorporation into RNA incubated for 15 mins prior to [3H]uracil addition measured after 30 mins by scintillation counting; type: functional, organism-based

Compound | MIC90 (Enterococcus faecalis) [µg/mL] | inhibition (Bacillus anthracis [1]) | inhibition (Bacillus anthracis [2]) | MIC90 (Bacillus subtilis) [µg/mL] | MIC90 (Bacillus anthracis [3]) [µg/mL] | IC50 [4] [µM] | MIC90 (Streptococcus pneumoniae) [µg/mL] | MIC90 (Staphylococcus aureus) [µg/mL] | inhibition (Bacillus anthracis [5])
C=CCCCCCCCCC(=O)NS(=O)(=O)Oc1ccc(OC)cc1 | 1.6 (≈ 4.33 µM) | Active | Active | 6.25 (≈ 16.9 µM) | 12.5 (≈ 33.8 µM) | 27 | 200 (≈ 541 µM) | 12.5 (≈ 33.8 µM) | Active
O=C(CCCCCCCCCCc1ccccc1)NS(=O)(=O)Oc1ccccc1 | 12.5 (≈ 29.9 µM) | Active | Active | 100 (≈ 239 µM) | 3.13 (≈ 7.5 µM) | 8 | 200 (≈ 479 µM) | 6.25 (≈ 15 µM) | Active
O=C(CCCCCCc1ccccc1)NS(=O)(=O)Oc1ccccc1 | 100 (≈ 277 µM) | Active | Active | > 200 | 12.5 (≈ 34.6 µM) | 76 | 50 (≈ 138 µM) | 50 (≈ 138 µM) | Active
CCCCCCCCCCCCCCCC(=O)NS(=O)(=O)Oc1ccc(Cl)cc1 | > 200 | Active | Active | > 200 | 6.25 (≈ 14 µM) | 6 | 100 (≈ 224 µM) | > 200 | Active
CCCCCCCCCCCCCCCC(=O)NS(=O)(=O)OC1CCOCC1 | > 200 | Active | Active | > 200 | 3.13 (≈ 7.46 µM) | 30 | > 200 | > 200 | Active
CCCCCCCCCCCCCCCC(=O)NS(=O)(=O)Oc1ccc(CCNC(=O)OC(C)(C)C)cc1 | > 200 | Active | Active | > 200 | 1.56 (≈ 2.81 µM) | 22 | 3.13 (≈ 5.64 µM) | > 200 | Active
CCCCCCCCCCCCCCCC(=O)NS(=O)(=O)OC1CCCC1 [CYCLOPENTYL PALMITOYLSULFAMATE] | > 200 | Active | Active | > 200 | > 100 | > 100 | > 200 | > 200 | Active
CCCCCCCCCCCCCCCC(=O)NS(=O)(=O)OC1CCOC1 (stereo not drawn) | > 200 | Active | Active | > 200 | 1.56 (≈ 3.85 µM) | 45 | > 200 | 25 (≈ 61.6 µM) | Active
O=C(CCCCCc1ccccc1)NS(=O)(=O)Oc1ccccc1 | 50 (≈ 144 µM) | Active | Active | > 200 | 100 (≈ 288 µM) | 100 | 50 (≈ 144 µM) | 100 (≈ 288 µM) | Active
CCCCCCCCCCCCCC(=O)NS(=O)(=O)Oc1ccc(OC)cc1 | 6.25 (≈ 15.1 µM) | Active | Active | > 200 | 0.78 (≈ 1.89 µM) | 6 | > 200 | > 200 | Active
CCCCCCCCCCCCCCCC(=O)NS(=O)(=O)Oc1ccc2ncccc2c1 | 200 (≈ 432 µM) | Active | Active | 200 (≈ 432 µM) | 3.13 (≈ 6.77 µM) | 9 | 1.56 (≈ 3.37 µM) | > 200 | Active
CCCCCCCCCCCCCCCC(=O)NS(=O)(=O)OC1CCNCC1 | > 200 | Active | Active | > 200 | > 100 | > 100 | > 200 | > 200 | Active
CCCCCCCCCCCCCCCC(=O)NS(=O)(=O)OC1CCCCC1 [CYCLOHEXYL PALMITOYLSULFAMATE] | > 200 | Active | Active | > 200 | 6.25 (≈ 15 µM) | 5 | 100 (≈ 239 µM) | > 200 | Active
CCCCCCCCCCCCCCCC(=O)NS(=O)(=O)Oc1ccc(OC)cc1 | 3.12 (≈ 7.06 µM) | Active | Active | 3.12 (≈ 7.06 µM) | 3.13 (≈ 7.09 µM) | 8 | 12.5 (≈ 28.3 µM) | 12.5 (≈ 28.3 µM) | Active
CCCCCCCCCCCCCCCC(=O)NS(=O)(=O)OC1CCN(C(=O)OC(C)(C)C)CC1 | > 200 | Active | Active | > 200 | 3.13 (≈ 6.03 µM) | 15 | > 200 | > 200 | Active
CCCCCCCCCCCCCCCC(=O)NS(=O)(=O)Oc1ccc(CCN)cc1 | > 200 | Active | Active | > 200 | > 100 | > 100 | > 200 | > 200 | Active
CCCCCCCCCCCCCCCC(=O)NS(=O)(=O)OC [METHYL PALMITOYLSULFAMATE] | > 200 | Active | Active | > 200 | > 100 | 80 | > 200 | > 200 | Active
O=C(/C=C/c1ccc(-c2ccccc2)cc1)NS(=O)(=O)Oc1ccccc1 | 50 (≈ 132 µM) | Active | Active | > 200 | 100 (≈ 264 µM) | > 100 | 100 (≈ 264 µM) | 25 (≈ 65.9 µM) | Active
CCCCCCCCCCCCCCCC(=O)NS(=O)(=O)Oc1ccc(C)cc1 | 200 (≈ 470 µM) | Active | Active | 200 (≈ 470 µM) | 6.25 (≈ 14.7 µM) | 12 | > 200 | > 200 | Active
CCCCCCCCCCCCCCCC(=O)NS(=O)(=O)Oc1ccc(CC(=O)OC)cc1 | > 200 | Active | Active | > 200 | 3.13 (≈ 6.47 µM) | 11 | 0.78 (≈ 1.61 µM) | 25 (≈ 51.7 µM) | Active
CCCCCCCCCCCCCCCC(=O)NS(=O)(=O)Oc1ccc(-c2ccc([N+](=O)[O-])cc2)cc1 | > 200 | Active | Active | > 200 | 1.56 (≈ 2.93 µM) | 11 | 0.78 (≈ 1.46 µM) | 100 (≈ 188 µM) | Active
CCCCCCCCCCCCCCCC(=O)NS(=O)(=O)Oc1cccc(Cl)c1 | 100 (≈ 224 µM) | Active | Active | 100 (≈ 224 µM) | 3.13 (≈ 7.02 µM) | 14 | > 200 | > 200 | Active
CCCCCCCCCCCCCCCC(=O)NS(=O)(=O)Oc1ccccc1 [PHENYL PALMITOYLSULFAMATE] | 50 (≈ 121 µM) | Active | Active | 50 (≈ 121 µM) | 3.13 (≈ 7.6 µM) | 8 | > 200 | > 200 | Active
CCCCCCCCCCCCCCCC(=O)NS(=O)(=O)Oc1ccc(Cl)c(Cl)c1 | 100 (≈ 208 µM) | Active | Active | 100 (≈ 208 µM) | 12.5 (≈ 26 µM) | 9 | > 200 | > 200 | Active
CCCCCCCCCCCCCCCC(=O)NS(=O)(=O)Oc1ccc(C(=O)OCC)cc1 | > 200 | Active | Active | > 200 | 3.13 (≈ 6.47 µM) | 10 | 1.56 (≈ 3.23 µM) | 6.25 (≈ 12.9 µM) | Active
CCCCCCCCCCCCCCCC(=O)NS(=O)(=O)Oc1ccc2c(c1)OCO2 | > 200 | Active | Active | > 200 | > 100 | 12 | 3.13 (≈ 6.87 µM) | 100 (≈ 219 µM) | Active
CCCCCCCCCCCCCCCC(=O)NS(=O)(=O)Oc1ccc2c(OS(N)(=O)=O)coc2c1 | 100 (≈ 183 µM) | Active | Active | 100 (≈ 183 µM) | 3.13 (≈ 5.73 µM) | 41 | 3.13 (≈ 5.73 µM) | 25 (≈ 45.7 µM) | Active
